Source: ChEMBL document CHEMBL1125133, “Benzodiazepine receptor binding activity of 9-(1-phenylethyl)purines” (J Med Chem, 1990)

What was measured:
Rattus norvegicus = species on record: Rattus norvegicus; assay: Percent change in conflict responding in Long-Evans rats; assay type: functional
Procedure, shortened: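 Long-Evans rats on a modified Geller–Seifter conflict schedule. Dosed by oral gavage at 25 mg/kg as a 0.5% methylcellulose suspension, with chlordiazepoxide at 20 mg/kg. Read-out is percent change in conflict responding, mean ±.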

[1] = molecular target: GABA-A receptor; anion channel; assay: Inhibitory concentration against specific binding of [3H]diazepam to Benzodiazepine receptor in rat brain; assay type: tissue-based
[2] = molecular target: T1, GABA-A receptor; anion channel (Rattus norvegicus) (UniProt O09028+P15431+P18506+P18508+P19969+P20236+P23574+P23576+P28471+P28473+P30191+P62813+P63079+P63138+Q91ZM7+Q9ES14); assay: Inhibition of [3H]-diazepam binding to rat brain GABA-A benzodiazepine receptor at 100 uM
[3] = molecular target: T1, GABA-A receptor; anion channel (Rattus norvegicus); assay: Inhibition of [3H]diazepam binding to rat brain GABA-A Benzodiazepine receptor at 100 uM

| IC50 [1] | SMILES | Change (Rattus norvegicus) | other results |
| --- | --- | --- | --- |
| 480 nM | CC(c1cccc(O)c1)n1cnc2c(N(C)C)ncnc21 (racemic) | -7% | – |
| 100000 nM | C[C@H](c1ccccc1)n1cnc2c(N(C)C)ncnc21 | – | – |
| 1700 nM | CSc1ncnc2c1ncn2C(C)c1cccc(OC(C)=O)c1 (racemic) | – | – |
| 160 nM | CC(c1cccc(N)c1)n1cnc2c(N(C)C)ncnc21 (racemic) | -22% | – |
| 380 nM | CC(=O)Oc1cccc(C(C)n2cnc3c(N(C)C)ncnc32)c1 (racemic) | – | – |

The next lines start with the molecule.

| SMILES | IC50 [1] | Change (Rattus norvegicus) | other results |
| --- | --- | --- | --- |
| CSc1ncnc2c1ncn2Cc1ccccc1 | – | 13% | – |
| CSc1ncnc2c1ncn2C(C)c1cccc(O)c1 (racemic) | 1200 nM | – | – |
| CC(=O)Oc1cccc(Cn2cnc3c(N(C)C)ncnc32)c1 | – | 2% | – |
| CC(c1cccc(N)c1)n1c(Br)nc2c(N(C)C)ncnc21 (racemic) | 520 nM | 5% | – |
| CC(=O)Oc1cccc(C(C)n2cnc3c(O)ncnc32)c1 (racemic) | – | – | inhibition [2]: 68% |
| CN(C)c1ncnc2c1ncn2Cc1cccc(O)c1 | – | 2% | – |
| CC(c1cccc(O)c1)n1cnc2c(O)ncnc21 (racemic) | 2200 nM | – | – |
| C[C@@H](c1ccccc1)n1cnc2c(N(C)C)ncnc21 | – | 5% | – |
| CC(c1cccc(O)c1)n1cnc2c(S)ncnc21 (racemic) | – | – | inhibition [3]: 64% |
